Bioassay records deposited in PubChem by The Scripps Research Institute Molecular Screening Center.
CHRM4 PAM: potentiates acetylcholine response at human M4 receptor; hit rate 0.4% among 360,000; CHO-K1 hM4/Gqi5, Fluo-8 calcium fluorescence, ACh EC20; 0% = ACh EC20, 100% = maximal ACh; activation, % at 3 µM; AID 624126; P08173;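 active = activation above its plate's cutoff, the mean activation of sample wells plus 3 SD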
CHRM4 agonist: agonists of human muscarinic M4 receptor (CHRM4); AID 624127; activation, % at 3 µM; CHO-K1 hM4/Gqi5, Fluo-8 calcium fluorescence; vehicle 0%, full acetylcholine response 100%; hit rate 0.14% among 360,000; P08173;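 active = activation above the run mean over all test wells plus 3 SD, cut at about 32% in these data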;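 also: peak over basal fluorescence ratio per well then scaled between controls; 0% = DMSO wells and 100% = acetylcholine at EC100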
M4 antag: CHRM4 antagonism in calcium assay; CHO-hM4 cells, ACh EC80, Fluo-8 calcium fluorescence; inhibition, % at 3 µM; P08173; hit rate 0.73% among 360,000; AID 624125;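 active = inhibition above its plate's cutoff, the mean inhibition of sample wells plus 3 SD, cut at about 27% in these data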;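 also: 0% = acetylcholine EC80 with DMSO and 100% = DMSO without agonist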
M5 ag: CHRM5 agonism in calcium assay; P08912; CHO-K1 hM5 cells, Fluo-8 calcium fluorescence; 0% DMSO wells, 100% maximal acetylcholine response; activation, % at 3 µM; hit rate 0.19% among 360,000;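 active = activation above the run's mean over test compounds plus 3 SD, cut at about 23% in these data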;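 also: signal is peak over basal fluorescence ratio across the kinetic read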
Target sequence (P08912 whole entry, looked up): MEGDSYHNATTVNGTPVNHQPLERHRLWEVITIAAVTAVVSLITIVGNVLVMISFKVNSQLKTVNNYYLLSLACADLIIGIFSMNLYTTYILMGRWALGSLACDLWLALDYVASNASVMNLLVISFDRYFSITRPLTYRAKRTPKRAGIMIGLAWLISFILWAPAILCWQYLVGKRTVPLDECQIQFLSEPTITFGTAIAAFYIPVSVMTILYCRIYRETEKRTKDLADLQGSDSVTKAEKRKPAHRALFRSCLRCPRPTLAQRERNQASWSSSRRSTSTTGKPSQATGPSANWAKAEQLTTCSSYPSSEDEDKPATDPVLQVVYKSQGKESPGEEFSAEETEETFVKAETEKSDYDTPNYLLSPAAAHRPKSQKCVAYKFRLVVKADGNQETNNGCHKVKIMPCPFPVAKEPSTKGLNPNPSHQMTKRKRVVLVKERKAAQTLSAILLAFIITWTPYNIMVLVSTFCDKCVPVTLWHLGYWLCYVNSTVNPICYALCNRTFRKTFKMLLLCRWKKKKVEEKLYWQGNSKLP
M5 antag: antagonists of human muscarinic M5 receptor (CHRM5); hit rate 0.59% among 360,000; CHO-hM5 cells, Fluo-8 calcium fluorescence, ACh EC80; AID 624040; inhibition, % at 3 µM; P08912;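 active = inhibition above a per-plate cutoff, the mean of that plate's test compounds plus 3 SD, cut at about 27% in these data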;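 also: 0% = acetylcholine EC80 with DMSO and 100% = DMSO without agonist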
CHRM5 PAM: positive allosteric modulators of human muscarinic M5 receptor; P08912; CHO-K1 hM5, Fluo-8 calcium, ACh EC20 PAM; 0% = ACh EC20, 100% = ACh EC100; activation, % at 3 µM; hit rate 0.3% among 360,000;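 active = activation above the run cutoff, the mean activation of all test compounds plus 3 SD, cut at about 18% in these data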
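System – CHO-K1 hM5 cells · Compound – 3 µM, single dose · Incubation – compound preincubation 140 s before EC20 acetylcholine addition · Technique – Fluo-8 calcium fluorescence · Measure – Max/basal fluorescence ratio as % of EC20–EC100 ACh window · Benchmarks – low control EC20 acetylcholine (0%), high control EC100 acetylcholine (100%) · Replication – singlicate, one well per test compound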
Numbers without * were called inactive. Most compounds without a hit are left out; they make up all but 1.9% or so of the library.

SMILES | CHRM4 PAM | CHRM4 agonist | M4 antag | M5 ag | M5 antag | CHRM5 PAM
CC(C)CNC(=O)NC1(C(F)(F)F)Oc2ccccc2O1 | -2 | 4 | 1 | 2 | 0 | 5
CC(C)Sc1cc(N2CCOCC2)nc(-c2ccccc2)n1 | 32* | -1 | -12 | 3 | -5 | 5
C[C@H]1CCC[C@@]2(O[C@H](CCO)C[C@H](O)[C@H]2O)O1 | 15 | 1 | -2 | 6 | 0 | 12
O=C(c1cccc(S(=O)(=O)N2CCc3ccccc32)c1)N1CCOCC1 | -1 | 2 | 7 | 4 | 3 | 0
CCCCCc1ccc(OCCCC[n+]2ccccc2)c(CCCCC)c1 | -17 | -1 | 13 | -10 | 9 | -15
Cc1cc(-c2nnc(SCC(=O)Nc3cccc(Cl)c3)n2N)n[nH]1 | 9 | 0 | -7 | -3 | -4 | 7
Cc1ccc(Nc2c(-c3ccc(N4CCOCC4)cc3)nc3cnccn23)cc1 | 11 | 0 | 10 | 7 | -12 | 19*
Cc1cc(C(=O)CN2C(=O)NC(C)(c3ccccc3)C2=O)c(C)n1CC1CCCO1 (stereo not drawn) | 18 | 3 | 27* | 2 | 3 | -2
CC(=O)c1cccc(NC(=O)C(C)OC(=O)c2cccc(S(=O)(=O)N3CCN(C)CC3)c2)c1 (stereo not drawn) | 2 | 2 | -1 | 44* | 0 | -11
COc1ccc(Cl)cc1Cn1c(C)c(C(=O)NCc2ccc(C#N)cc2)sc1=O | -16 | 7 | 12 | 5 | 3 | -10
Cc1cc(C(=O)CSc2nc(N)cc(=O)[nH]2)c(C)n1CC1CCCO1 (stereo not drawn) | -2 | 1 | 6 | 0 | 23 | -2
Cc1ccc(S(=O)(=O)N2CCCCC2)cc1NC(=O)CSc1nncn1-c1ccccc1 | 10 | 3 | -7 | 2 | 12 | 23*
O=c1c(Cl)c(N2CCNCC2)cnn1C12CC3CC(CC(C3)C1)C2 | -21 | 0 | 31* | -11 | 11 | -6
COc1cccc(NC(=O)Nc2cc(Cl)ccc2C)c1 | -4 | 10 | -4 | 0 | 32* | -7
Cc1cccc(NC(=O)COC(=O)c2cccc3c2C(=O)c2ccccc2C3=O)c1C | -32 | -1 | 57* | -2 | 30* | -18
COc1ccc2c(c1)Cc1sc(NC(=O)c3ccco3)nc1-2 | 27* | 2 | -14 | 9 | 4 | -15
CCOC(=O)c1oc2ccc(Cl)cc2c1NC(C)=O | 20* | 2 | -9 | -1 | 8 | 1
O=C(Nc1ccc(S(=O)(=O)Nc2ncccn2)cc1)c1ccc(Br)cc1 | 11 | 1 | -20 | 0 | -4 | 0
O=C(CCNC(=O)c1ccc(Br)cc1)NCc1ccco1 | 5 | 2 | -5 | 3 | -17 | 1
CCOC(=O)C1CCCN(c2nc3ccccc3nc2C(C#N)C(=O)OC(C)C)C1 (stereo not drawn) | 21* | 2 | 0 | 2 | -1 | 4
Cc1ccc(Cn2nnc3c(=O)[nH]c(C4CCN(S(=O)(=O)c5ccc(F)cc5)CC4)nc32)cc1 | -31 | -2 | 32* | -2 | 5 | -2
COc1cc2ncnc(NCc3ccccc3)c2cc1OC | 2 | 2 | 0 | -4 | 12 | -4
Cc1cc(NC(=O)COc2ccc(C)c(C)c2)no1 | 3 | 2 | 3 | 2 | -8 | 11
CCCn1c(C(=O)OC)cc2c1ccn2-c1ccc(F)cc1 | 7 | -1 | -18 | 11 | -11 | 19*
COc1ccc(-n2ccnc2CN2CCN(C3CCCC3)C(CCO)C2)cc1 (stereo not drawn) | -5 | 0 | 0 | -1 | 1 | 0
C=Cc1ccc(Cn2c(C)c(C(=O)NCCC#N)sc2=O)cc1 | 0 | 2 | 2 | -2 | -1 | -2
CC(=O)Oc1[nH]c(=O)c2cccc3c2c1CCC3 | 4 | 0 | -3 | -1 | 1 | 2
